Series [1] relates to Nakaseomyces glabratus. The series can be described thus: Antifungal activity against Candida glabrata 5376 infected in neutropenic ICR/Swiss mouse candidiasis model assessed as […] burden per kidney administered intraperitoneally once every 96 hrs measured per 96 hrs. The class given is functional. Conditions: Nakaseomyces glabratus, 5376, Kidney, ip. An outline of the steps: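 Neutropenic ICR/Swiss mice infected i.v. with the strain; therapy began 2 h later. Total doses of 1.25–320 mg/kg/96 h were given i.p. as 1, 2, 4 or 6 doses (q96h, q48h, q24h, q16h), three mice per regimen. Kidney CFU were counted after 4 days. Effect is the change from untreated controls at the end of therapy.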

Series [2] concerns Candida albicans. Briefly: Antifungal activity against Candida albicans K-1 infected in neutropenic ICR/Swiss mouse candidiasis model assessed as reduction of […] in kidney at 20 mg/kg, ip administered 2 hrs postinfection as single dose measured within 1 to 4 hrs post dosing by time-kill assay. The class given is functional, organism-based. Details: dose 20 mg/kg. In outline: (§1)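 Single ip dose (20, 5 or 1.25 mg/kg) given 2 h after iv infection of neutropenic mice with K-1. Three treated and three control mice were sampled at intervals over 96 h for kidney CFU. PAFE is the time for treated burden to rise 1 log10 after serum levels fall below MIC, minus the same time in controls. Free drug was taken as 1%.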

In series [3] the test system is Nakaseomyces glabratus. Briefly: Antifungal activity against Candida glabrata 5376 infected in neutropenic ICR/Swiss mouse candidiasis model assessed as reduction of […] in kidney at 20 mg/kg, ip administered 2 hrs postinfection as single dose measured within 1 to 4 hrs post dosing by time-kill assay. The class given is functional, organism-based. Details: dose 20 mg/kg. An outline of the steps:
(§2)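 Neutropenic mice were infected i.v. and 2 h later given a single i.p. dose (1.25, 5 or 20 mg/kg). Groups of three treated and three control mice were killed at intervals over 96 h, and kidney CFU were counted on SDA (limit 100 CFU/ml). The post-antifungal effect is t − c: the time for a 1 log10 CFU/kidney increase once serum levels fall below the MIC in treated mice, minus the same time in controls.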

For series [4], the system named is Nakaseomyces glabratus. Briefly: Antifungal activity against Candida glabrata 34341 infected in neutropenic ICR/Swiss mouse candidiasis model assessed as dose required to maintain […] of 1.83 +/- 0.54 log10CFU per kidney administered intraperitoneally every 24 hrs up to 4 days measured per 24 hrs. Format: functional.
Series [5] relates to Nakaseomyces glabratus. The series can be described thus: Antifungal activity against Candida glabrata 5376 infected in neutropenic ICR/Swiss mouse candidiasis model assessed as suppression of fungal regrowth at 5 mg/kg, ip administered 2 hrs postinfection as single dose by time-kill assay. The class given is functional, organism-based. Details: dose 5 mg/kg. An outline of the steps:
as §2

Series [6] deals with Candida albicans. The series can be described thus: Antifungal activity against Candida albicans K-1 infected in neutropenic ICR/Swiss mouse candidiasis model assessed as prolongation of fungal growth suppression at 5 mg/kg, ip administered 2 hrs postinfection as single dose by time-kill assay. Conditions: route intraperitoneal. Format: functional. An outline of the steps:
as §1

Series [7] relates to Nakaseomyces glabratus. The series can be described thus: Antifungal activity against Candida glabrata 5376 infected in neutropenic ICR/Swiss mouse candidiasis model assessed as prolongation of fungal growth suppression at 5 mg/kg, ip administered 2 hrs postinfection as single dose by time-kill assay. The class given is functional. As to conditions: route intraperitoneal. In outline: as §2

Series [8] has as its system Serum. The series can be described thus: Fraction unbound in Candida albicans K-1 infected neutropenic ICR/Swiss mouse serum at 1.25 mg/kg, ip administered 2 hrs postinfection as single dose. Format: ADME, organism-based. Details: dose 1.25 mg/kg, route intraperitoneal. As to conditions: in vivo.
Series [9] relates to Serum. Briefly: Fraction unbound in Candida glabrata 5376-infected neutropenic ICR/Swiss mouse serum at 5 mg/kg, ip administered 2 hrs postinfection as single dose. The class given is ADME, organism-based. More on the design: dose 5 mg/kg, route intraperitoneal. As to conditions: in vivo.
Series [10] relates to Candida albicans. Briefly: Antifungal activity against Candida albicans K-1 infected in neutropenic ICR/Swiss mouse candidiasis model assessed as dose required to maintain […] of 3.90 +/- 0.15 log10CFU per kidney administered intraperitoneally every 16 hrs up to 4 days measured per 96 hrs. Format: functional. An outline of the steps:
(§3)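 Neutropenic mice were infected iv with C. albicans K-1 2 h before therapy. Total doses of 1.25, 5, 20, 80 and 320 mg/kg/96 h were split into 1, 2, 4 or 6 ip doses (q96h, q48h, q24h, q16h), three mice per regimen. Effect is the log10 CFU/kidney relative to untreated controls at 96 h. Static and 1-log doses were taken from a Hill model fit.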

Series [11] has as its system Candida albicans. Briefly: Antifungal activity against Candida albicans K-1 infected in neutropenic ICR/Swiss mouse candidiasis model assessed as […] burden per kidney administered intraperitoneally once every 96 hrs measured per 96 hrs. The class given is functional. Conditions: K-1, Kidney, ip. In outline: as §3
For series [12], the system named is Candida tropicalis. The series can be described thus: Antifungal activity against Candida tropicalis 98-234 assessed as partial growth inhibition after 24 hrs by CLSI end point method. The class given is functional. Conditions: 98-234, 24 h.
The subject of series [13] is Nakaseomyces glabratus. Briefly: Antifungal activity against Candida glabrata 34341 assessed as partial growth inhibition after 24 hrs by CLSI end point method. The class given is functional. Conditions: Nakaseomyces glabratus, 34341, 24 h. In outline:
(§4)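 Two end points were read against the drug-free control well: partial growth inhibition (the CLSI end point) and complete inhibition. Run in duplicate on four separate occasions; the value is the mean. Drug stock was made in DMSO and diluted in 0.9% NaCl.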

The test system of series [14] is Candida albicans. The series can be described thus: Antifungal activity against Candida albicans 98-17 assessed as complete growth inhibition after 24 hrs by CLSI end point method. Format: functional. Conditions: 98-17, 24 h. An outline of the steps:
(§5)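 CLSI M27-A2 broth dilution. Two end points read against the drug-free control well: partial inhibition (CLSI end point) and complete inhibition. Run in duplicate on four separate occasions; value is the mean. Drug stock in DMSO, diluted in 0.9% NaCl.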

Series [15] concerns Candida albicans. The series can be described thus: Antifungal activity against Candida albicans 580 assessed as complete growth inhibition after 24 hrs by CLSI end point method. Format: functional. As to conditions: Candida albicans, 580, 24 h. In outline: as §5
Series [16] has as its system Candida tropicalis. The series can be described thus: Antifungal activity against Candida tropicalis 98-234 assessed as complete growth inhibition after 24 hrs by CLSI end point method. The class given is functional. As to conditions: 98-234, 24 h.
In series [17] the test system is Nakaseomyces glabratus. Briefly: Antifungal activity against Candida glabrata 34341 assessed as complete growth inhibition after 24 hrs by CLSI end point method. Format: functional. As to conditions: Nakaseomyces glabratus, 34341, 24 h. An outline of the steps:
as §4

Series [18] concerns Candida albicans. The series can be described thus: Antifungal activity against Candida albicans 580 infected in neutropenic ICR/Swiss mouse candidiasis model assessed as fungal count per kidney administered 2 hrs postinfection measured up to 48 hrs. Format: functional. In outline: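 Untreated neutropenic mice infected via the tail vein (inoculum about 6.1 log10 CFU/ml, 0.1 ml). Growth is the rise in kidney CFU over 48 h. Kidneys were homogenised, serially diluted 1:10 and plated on SDA for 24 h at 35°C. Mean of three mice.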

Series [19] deals with Nakaseomyces glabratus. The series can be described thus: Antifungal activity against Candida glabrata 513 infected in neutropenic ICR/Swiss mouse candidiasis model assessed as fungal count per kidney administered 2 hrs postinfection measured up to 48 hrs. The class given is functional. An outline of the steps: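 Female ICR/Swiss mice (23–27 g) made neutropenic with cyclophosphamide s.c. (150 mg/kg day −4, 100 mg/kg day −1, 100 mg/kg day +2). Infected by tail vein with 0.1 ml inoculum (~6.1 log10 CFU/ml). Kidneys of untreated mice were homogenised and plated on SDA for 24 h at 35°C. Growth over 48 h is given as log10 CFU/kidney.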

A short description of series [20]: Elimination half life in serum of neutropenic ICR/Swiss mouse candidiasis model at 80 mg/kg, ip by reverse-phase high-pressure liquid chromatography. The class given is ADME, organism-based. More on the design: dose 80 mg/kg, route intraperitoneal. As to conditions: read-out: beta t1/2 (converted). An outline of the steps: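 Infected neutropenic ICR/Swiss mice given single ip doses (5, 20 or 80 mg/kg; 0.2 ml); serum from three isoflurane-anaesthetised mice at 1, 4, 8, 12, 24 and 48 h, stored at −80°C, assayed by reverse-phase HPLC with fluorescence detection, loratadine internal standard, linear 10–50,000 ng/ml. Noncompartmental analysis; half-life by nonlinear least squares.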

≈ marks a conversion by molar mass, not a printed value. Calls of active or inactive are those of the source. No cut-off for these calls is given here. Starred links: 1 amine or outer side, 2 acyl side, 3 side chain; linkers in the order of their positions; H or OH if unused. Positions of bridges follow the written chain, without caps; N, C: chain ends. Non-standard residues stand in square brackets, D forms with d. Residues, ends and D or L forms follow the SMILES beside them. *: point of attachment. pTerphenylCO(4''-OnC5H11) = CCCCCOc1ccc(-c2ccc(-c3ccc(C(=O)*)cc3)cc2)cc1; Orn(4R-OH,5R-OH) = O=C([C@H](C[C@@H](O)[C@@H](O)N[*:3])N[*:1])[*:2]; hTyr(3S-OH,4S-OH) = N[C@H](C(=O)O)[C@H](O)[C@@H](O)c1ccc(O)cc1; Pro(3S-OH,4S-Me) = C[C@H]1CN[C@H](C(=O)O)[C@H]1O; Hyp = O=C(O)[C@@H]1C[C@@H](O)CN1

As usually defined, the ED50 is the dose that gives a 50% effect, or the effect in half of the subjects. One may read the MIC as the lowest concentration found to suppress growth. For `CCCCCOc1ccc(-c2ccc(-c3ccc(C(=O)N[C@H]4C[C@@H](O)[C@@H](O)NC(=O)[C@@H]5[C@@H](O)[C@@H](C)CN5C(=O)[C@H]([C@@H](C)O)NC(=O)[C@H]([C@H](O)[C@@H](O)c5ccc(O)cc5)NC(=O)[C@@H]5C[C@@H](O)CN5C(=O)[C@H]([C@@H](C)O)NC4=O)cc3)cc2)cc1` [ANIDULAFUNGIN] ({pTerphenylCO(4''-OnC5H11)}-[Orn(4R-OH,5R-OH)]T[Hyp][hTyr(3S-OH,4S-OH)]T[Pro(3S-OH,4S-Me)]; lactam 1-C), the ED50 was determined as 8.12 mg/kg in the series on Nakaseomyces glabratus [1] and 2.13 mg/kg in the series with Candida albicans [11]. In addition, the result in the series with Candida albicans [2], in the series with Nakaseomyces glabratus [3] and in the series with Nakaseomyces glabratus [5] was Active. Also, the Activity in the series on Nakaseomyces glabratus [4] is 6.9 mg/kg; in the series with Candida albicans [6], >96 h; with Nakaseomyces glabratus [7] it was 19 h; in the series on Candida albicans [10], 16.5 mg/kg. Further, the Fu with Serum [8] and in the series with Serum [9] was 1% in each case. Moreover, the MIC turned out to be 0.015 mg/L (≈ 0.0132 µM) with Candida tropicalis [12]; 0.12 mg/L (≈ 0.105 µM) with Nakaseomyces glabratus [13]; 0.12 mg/L (≈ 0.105 µM) in the series with Candida albicans [14]; 0.03 mg/L (≈ 0.0263 µM) in the series on Candida albicans [15]; 0.12 mg/L (≈ 0.105 µM) with Candida tropicalis [16]; 1 mg/L (≈ 0.877 µM) with Nakaseomyces glabratus [17]. Moreover, the log10cfu in the series with Candida albicans [18] is recorded as 3.4; in the series with Nakaseomyces glabratus [19], 2.43. Also, the half-life in series [20] is 24 h.

The record behind these values is ChEMBL document CHEMBL1153564 (Antimicrob Agents Chemother, 2008).
